33 molecules from ChEMBL document CHEMBL2069210, “D-ring modified novel isosteviol derivatives: design, synthesis and cytotoxic activity evaluation” (Bioorg Med Chem Lett, 2012) can be followed below.

As a reminder, the IC50 is the concentration that gives 50% inhibition. Read a high IC50 as lower potency.

What all share (format): functional, cell-based
One experiment concerns HCT-116. Description: Antiproliferative activity against human HCT116 cells after 72 hrs by MTT assay. Conditions: HCT-116, 72 h. An outline of the steps: (§1)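 Seeded at 5 × 10^3 cells/well and left 24 h. Medium then replaced with fresh medium holding compound over a range of concentrations, and cells incubated a further 72 h. 0.5 mg/mL MTT in PBS added for 4 h, formazan dissolved in DMSO, absorbance read at 562 nm. IC50 derived from percent inhibition across concentrations.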
On the technique in general: Tetrazolium assays rely on reduction of a dye to a coloured formazan, in cell work by metabolically active cells.

A further experiment deals with PC-3. Description: Antiproliferative activity against human PC3 cells after 72 hrs by MTT assay. Conditions: PC-3, 72 h. An outline of the steps: as §1
Experiment [1] can be described thus: Antiproliferative activity against human ECA109 cells after 72 hrs by MTT assay. Conditions: ECa-109, 72 h. The method, boiled down: as §1
Experiment [2] is described as follows: Antiproliferative activity against human EC9706 cells after 72 hrs by MTT assay. Conditions: EC9706, 72 h. An outline of the steps: as §1

Some results are limits rather than exact numbers.

Consider `C[C@@]12CC[C@@H]3[C@@](CC[C@H]4[C@@]3(C)CCC[C@@]4(C)C(=O)O)(CC1=O)C2` [ISOSTEVIOL], for which the IC50 (in the experiment on HCT-116; in the experiment on PC-3; in experiment [1]; in experiment [2]) was greater than 100 µM in each case.
Turning to `CCOC(=O)[C@]1(C)CCC[C@@]2(C)[C@@H]3CC[C@@]4(C)C[C@]3(CC[C@@H]21)[C@@H](O)[C@H]4NC(=S)Nc1cccc2ccccc12`, the IC50 is greater than 100 µM in the experiment on HCT-116, greater than 100 µM in the experiment with PC-3, 90.9 µM in experiment [1] and greater than 100 µM in experiment [2].
For the molecule `CCOC(=O)[C@]1(C)CCC[C@@]2(C)[C@@H]3CC[C@@]4(C)C[C@]3(CC[C@@H]21)C(=O)[C@H]4NC(=S)Nc1cccc2ccccc12`, the IC50 (in the experiment with HCT-116; in the experiment on PC-3; in experiment [1]; in experiment [2]) was greater than 100 µM each time.
As to `CCOC(=O)[C@]1(C)CCC[C@@]2(C)[C@@H]3CC[C@@]4(C)C[C@]3(CC[C@@H]21)C(=O)[C@H]4NC(=O)[C@@H]1CCCN1`, the IC50 (in the experiment on HCT-116; with PC-3; in experiment [1]; in experiment [2]) was greater than 100 µM each time.
In the case of `CCOC(=O)[C@]1(C)CCC[C@@]2(C)[C@@H]3CC[C@@]4(C)C[C@]3(CC[C@@H]21)[C@@H](O)/C4=N\O`, the IC50 (in the experiment on HCT-116; with PC-3; in experiment [1]; in experiment [2]) was greater than 100 µM throughout.
As to `CCOC(=O)[C@]1(C)CCC[C@@]2(C)[C@@H]3CC[C@@]4(C)C[C@]3(CC[C@@H]21)C(=O)[C@H]4NC(=S)Nc1ccccc1`, the IC50 (with HCT-116; in the experiment with PC-3; in experiment [1]; in experiment [2]) was greater than 100 µM in each case.
On to `CCOC(=O)[C@]1(C)CCC[C@@]2(C)[C@@H]3CC[C@@]4(C)C[C@]3(CC[C@@H]21)C(=O)[C@H]4O`, for which the IC50 (with HCT-116; in the experiment on PC-3; in experiment [1]; in experiment [2]) was greater than 100 µM each time.
For `CCOC(=O)[C@]1(C)CCC[C@@]2(C)[C@@H]3CC[C@@]4(C)C[C@]3(CC[C@@H]21)C(=O)C4=O`, the IC50 (in the experiment with HCT-116; with PC-3; in experiment [1]; in experiment [2]) was greater than 100 µM in each case.
With `C[C@]12CC[C@H]3[C@]4(C)CCC[C@@](C)(CO)[C@H]4CC[C@@]3(C1)[C@@H](O)/C2=N\O`, the IC50 (in the experiment with HCT-116; in the experiment with PC-3; in experiment [1]; in experiment [2]) was greater than 100 µM throughout.
As to `CCOC(=O)[C@]1(C)CCC[C@@]2(C)[C@@H]3CC[C@@]4(C)C[C@]3(CC[C@@H]21)C(=O)[C@H]4NC(=S)Nc1cc(C(F)(F)F)cc(C(F)(F)F)c1`, the IC50 (in the experiment on HCT-116; with PC-3; in experiment [1]; in experiment [2]) was greater than 100 µM each time.
Turning to `CCOC(=O)[C@]1(C)CCC[C@@]2(C)[C@@H]3CC[C@@]4(C)C[C@]3(CC[C@@H]21)[C@@H](O)[C@H]4N`, the IC50 in the experiment with HCT-116 was 20.1 µM; with PC-3, 25.4 µM; in experiment [1] it was 41.3 µM; in experiment [2] it was 19.3 µM.
In the same order, the values of `CCOC(=O)[C@]1(C)CCC[C@@]2(C)[C@@H]3CC[C@@]4(C)C[C@]3(CC[C@@H]21)[C@H](C=O)[C@H]4O` are greater than 100 µM, greater than 100 µM, 26.5 µM and 24.4 µM.
In the same order, the values of `CCOC(=O)[C@]1(C)CCC[C@@]2(C)[C@@H]3CC[C@](C)(C#N)C[C@@]3(C(=O)O)CC[C@@H]21` are greater than 100 µM, greater than 100 µM, greater than 100 µM and greater than 100 µM.
In the same order, the values of `CCOC(=O)[C@]1(C)CCC[C@@]2(C)[C@@H]3CC[C@](C)(C(=O)O)C[C@@]3(C(=O)O)CC[C@@H]21` are greater than 100 µM, greater than 100 µM, greater than 100 µM and greater than 100 µM.
Regarding `CCOC(=O)[C@]1(C)CCC[C@@]2(C)[C@@H]3CC[C@]4(C)C=C(C=O)[C@@]3(CC[C@@H]21)C4`, the IC50 with HCT-116 is greater than 100 µM; in the experiment on PC-3, 40.3 µM; in experiment [1], greater than 100 µM; in experiment [2] it was greater than 100 µM.
`CCOC(=O)[C@]1(C)CCC[C@@]2(C)[C@@H]3CC[C@@]4(C)C[C@]3(CC[C@@H]21)[C@H](/C=N/O)[C@H]4O`: the IC50 with HCT-116 was greater than 100 µM; in the experiment on PC-3, greater than 100 µM; in experiment [1], 17.9 µM; in experiment [2], 56.6 µM.
For the molecule `CCOC(=O)[C@]1(C)CCC[C@@]2(C)[C@@H]3CC[C@@]4(C)C[C@]3(CC[C@@H]21)CC4=O`, the IC50 (in the experiment on HCT-116; in the experiment with PC-3; in experiment [1]; in experiment [2]) was greater than 100 µM throughout.
Turning to `CCOC(=O)[C@]1(C)CCC[C@@]2(C)[C@@H]3CC[C@@]4(C)C[C@]3(CC[C@@H]21)C(=O)OC4=O`, the IC50 (in the experiment on HCT-116; with PC-3; in experiment [1]; in experiment [2]) was greater than 100 µM in each case.
Consider `CCOC(=O)[C@]1(C)CCC[C@@]2(C)[C@@H]3CC[C@@]4(C)C[C@]3(CC[C@@H]21)[C@@H](O)[C@H]4NC(=S)Nc1ccccc1`, for which the IC50 with HCT-116 is greater than 100 µM; in the experiment on PC-3 it was greater than 100 µM; in experiment [1], 72.3 µM; in experiment [2] it was greater than 100 µM.
Turning to `CCOC(=O)[C@]1(C)CCC[C@@]2(C)[C@@H]3CC[C@@]4(C)C[C@]3(CC[C@@H]21)[C@@H](O)[C@H]4NC(=O)[C@@H]1CCCN1`, the IC50 in the experiment on HCT-116 was greater than 100 µM; with PC-3, greater than 100 µM; in experiment [1], 69.5 µM; in experiment [2], 60.7 µM.
For `CCOC(=O)[C@]1(C)CCC[C@@]2(C)[C@@H]3CC[C@@]4(C)C[C@]3(CC[C@@H]21)[C@H](CNC(C)=O)[C@H]4OC(C)=O`, the IC50 (with HCT-116; in the experiment on PC-3; in experiment [1]; in experiment [2]) was greater than 100 µM each time.
As for `CCOC(=O)[C@]1(C)CCC[C@@]2(C)[C@@H]3CC[C@@]4(C)C[C@]3(CC[C@@H]21)[C@H](C=O)[C@H]4N1CCCC1`, the IC50 is greater than 100 µM in the experiment on HCT-116, greater than 100 µM in the experiment on PC-3, 30.3 µM in experiment [1] and greater than 100 µM in experiment [2].
With `CCOC(=O)[C@]1(C)CCC[C@@]2(C)[C@@H]3CC[C@](C)(C#N)C[C@@]3(C=O)CC[C@@H]21`, the IC50 (in the experiment with HCT-116; in the experiment with PC-3; in experiment [1]; in experiment [2]) was greater than 100 µM in each case.
`CCOC(=O)[C@]1(C)CCC[C@@]2(C)[C@@H]3CC[C@@]4(C)C[C@]3(CC[C@@H]21)C(=O)[C@H]4N`: the IC50 with HCT-116 is greater than 100 µM; with PC-3, greater than 100 µM; in experiment [1], greater than 100 µM; in experiment [2], 97.2 µM.
Consider `CCOC(=O)[C@]1(C)CCC[C@@]2(C)[C@@H]3CC[C@](C)(C(N)=O)C[C@@]3(C(=O)O)CC[C@@H]21`, for which the IC50 (with HCT-116; in the experiment on PC-3; in experiment [1]; in experiment [2]) was greater than 100 µM each time.
On to `CCOC(=O)[C@]1(C)CCC[C@@]2(C)[C@@H]3CC[C@@]4(C)C[C@]3(CC[C@@H]21)C(Br)C4=O` (some centres not stated), for which the IC50 (with HCT-116; in the experiment on PC-3; in experiment [1]; in experiment [2]) was greater than 100 µM in each case.
In the case of `CCOC(=O)[C@]1(C)CCC[C@@]2(C)[C@@H]3CC[C@@]4(C)C[C@]3(CC[C@@H]21)[C@@H](O)[C@H]4NC(=S)Nc1cc(C(F)(F)F)cc(C(F)(F)F)c1`, the IC50 with HCT-116 amounted to 14.3 µM; in the experiment with PC-3 it was 20.6 µM; in experiment [1] it was 45.8 µM; in experiment [2] it was 24.1 µM.
In the same order, the values of `CCOC(=O)[C@]1(C)CCC[C@@]2(C)[C@@H]3CC[C@@]4(C)C[C@]3(CC[C@@H]21)[C@@H](CN)[C@@H]4O` are 12.2 µM, 15.3 µM, 5.02 µM and 4.01 µM.
In the same order, the values of `CCOC(=O)[C@]1(C)CCC[C@@]2(C)[C@@H]3CC[C@@]4(C)C[C@]3(CC[C@@H]21)C[C@H]4O` are greater than 100 µM, greater than 100 µM, greater than 100 µM and greater than 100 µM.
In the same order, the values of `CCOC(=O)[C@]1(C)CCC[C@@]2(C)[C@@H]3CC[C@@]4(C)C[C@]3(CC[C@@H]21)[C@@H](O)[C@H]4O` are greater than 100 µM, 87.6 µM, 90.3 µM and 52.1 µM.
With `CCOC(=O)[C@]1(C)CCC[C@@]2(C)[C@@H]3CC[C@@]4(C)C[C@]3(CC[C@@H]21)C(=O)/C4=N\O`, the IC50 (with HCT-116; in the experiment with PC-3; in experiment [1]; in experiment [2]) was greater than 100 µM each time.
Turning to `CCOC(=O)[C@]1(C)CCC[C@@]2(C)[C@@H]3CC[C@@]4(C)C[C@]3(CC[C@@H]21)[C@H](CO)[C@H]4O`, the IC50 in the experiment on HCT-116 is greater than 100 µM; in the experiment on PC-3, greater than 100 µM; in experiment [1], 43.3 µM; in experiment [2] it was 91.6 µM.
On to `CCOC(=O)[C@]1(C)CCC[C@@]2(C)[C@@H]3CC[C@@]4(C)C[C@]3(CC[C@@H]21)[C@H](CNC(C)=O)[C@H]4O`, for which the IC50 in the experiment with HCT-116 is greater than 100 µM; with PC-3, greater than 100 µM; in experiment [1], 13.3 µM; in experiment [2], 21.2 µM.
